Results on 14 molecules are retold here after publication PMC6559718 (Journal of biomolecular screening, 2016).

One data set deals with T1, human ANT1 (Homo sapiens, UniProt P12235).
T1 sequence (P12235 1-298): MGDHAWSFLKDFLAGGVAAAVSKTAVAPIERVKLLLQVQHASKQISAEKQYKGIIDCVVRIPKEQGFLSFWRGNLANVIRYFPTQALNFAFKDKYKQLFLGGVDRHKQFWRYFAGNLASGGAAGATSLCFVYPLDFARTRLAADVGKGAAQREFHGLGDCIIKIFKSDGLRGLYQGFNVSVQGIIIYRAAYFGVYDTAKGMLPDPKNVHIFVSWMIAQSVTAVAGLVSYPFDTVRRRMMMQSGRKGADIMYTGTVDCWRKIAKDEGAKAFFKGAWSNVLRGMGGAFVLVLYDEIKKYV
The experiment in a line: ADP/ATP exchange with Lactococcus lactis expressing hANT1. It is filed as biochemical. The conditions noted are these: for IC50: read-out: L. lactis hANT1 IC50, [3H]ADP uptake, ADP/ATP exchange, mean ± SEM.

Data set [1] deals with T2, human ANT2 (Homo sapiens, UniProt P05141).
T2 sequence (P05141 1-298): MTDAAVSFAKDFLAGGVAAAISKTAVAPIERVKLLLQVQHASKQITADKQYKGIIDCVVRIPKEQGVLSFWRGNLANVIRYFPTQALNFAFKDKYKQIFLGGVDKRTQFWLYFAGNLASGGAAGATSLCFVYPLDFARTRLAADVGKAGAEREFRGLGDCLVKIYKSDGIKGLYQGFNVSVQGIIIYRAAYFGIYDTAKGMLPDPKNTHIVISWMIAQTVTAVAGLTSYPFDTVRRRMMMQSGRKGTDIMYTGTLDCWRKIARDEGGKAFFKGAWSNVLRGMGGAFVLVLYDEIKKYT
The experiment in a line: ADP/ATP exchange with Lactococcus lactis expressing hANT2. The conditions noted are these: for IC50: read-out: L. lactis hANT2 IC50, [3H]ADP uptake, ADP/ATP exchange, mean ± SEM. It is filed as biochemical.

The target of the next data set is T3, human ANT3 (Homo sapiens, UniProt P12236).
T3 sequence (P12236 1-298): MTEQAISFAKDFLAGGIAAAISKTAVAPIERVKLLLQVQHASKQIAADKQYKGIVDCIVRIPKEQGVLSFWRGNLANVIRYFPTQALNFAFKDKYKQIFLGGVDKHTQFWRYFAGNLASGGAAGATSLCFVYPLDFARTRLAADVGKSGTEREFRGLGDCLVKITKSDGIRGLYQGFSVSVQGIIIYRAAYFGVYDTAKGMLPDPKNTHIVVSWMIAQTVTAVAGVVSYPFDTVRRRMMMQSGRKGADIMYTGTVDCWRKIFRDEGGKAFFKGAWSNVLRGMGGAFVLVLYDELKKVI
The experiment in a line: ADP/ATP exchange with Lactococcus lactis expressing hANT3. Format: biochemical. The conditions noted are these: for IC50: read-out: L. lactis hANT3 IC50, [3H]ADP uptake, ADP/ATP exchange, mean ± SEM.

Another data set relates to HCT116 cells. Kind of data set: Oxygen consumption rate in HCT116 cells. It is filed as cell-based, human. The note with it: after ADP addition, leelamine 50 pM as printed. The essentials: (§1)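 Cells were kept in RPMI1640 with 10% FBS, plated at 20,000/well, and incubated overnight at 37 °C in 5% CO2. Before the assay, medium was replaced with MAS buffer (mannitol/sucrose/KH2PO4/MgCl2/HEPES/EGTA, 0.2% fatty-acid-free BSA, pH 7.4) plus 10 mM pyruvate and […]. Sequential injections were atpenin A5, 3.5 mM ADP, plasma membrane permeabilizer, then test compound or cATR control. OCR was read on an extracellular flux analyzer.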

In another data set the test system is MiaPaCa-2 cells. Kind of data set: Oxygen consumption rate in MiaPaCa-2 cells. Format: cell-based, human. The note with it: after ADP addition, leelamine 50 pM as printed. In short, it runs like this: as §1
Data set [2] relates to human ANT isoforms. Kind of data set: ADP/ATP exchange in isolated yeast mitochondria, human ANT isoforms. It is filed as biochemical.
For data set [3], the system named is human ANT isoforms. Kind of data set: ADP/ATP exchange in L. lactis, human ANT isoforms. The note with it: single-concentration test of compounds selected from the yeast growth assay. It is filed as biochemical.
For data set [4], the target named is T2, human ANT2. Kind of data set: ADP/ATP exchange with isolated yeast mitochondria expressing hANT2. It is filed as biochemical. The note with it: 10 μM, isolated yeast mitochondria, hANT2 (Fig. 2B left).
For data set [5], the system named is yeast strain expressing hANT1. Kind of data set: microbe, parasite or virus in culture. Format: cell-based. The note with it: Saccharomyces cerevisiae, read-out: Activity hANT1 IC50.
The test system of data set [6] is yeast strain expressing hANT2. Kind of data set: microbe, parasite or virus in culture. It is filed as cell-based. The note with it: Saccharomyces cerevisiae, read-out: Activity hANT2 IC50.
Data set [7] relates to yeast strain expressing hANT3. Kind of data set: microbe, parasite or virus in culture. It is filed as cell-based. The note with it: Saccharomyces cerevisiae, read-out: Activity hANT3 IC50.
For data set [8], the system named is yeast strain expressing hANT4. Kind of data set: microbe, parasite or virus in culture. It is filed as cell-based. The conditions noted are these: Saccharomyces cerevisiae, read-out: Activity hANT4 IC50.
A short description of data set [9]: in vitro. The conditions noted are these: Saccharomyces cerevisiae.
Data set [10] is described as follows: in vitro. The note with it: Saccharomyces cerevisiae. This is another data set of the same source.
Data set [11] in a line: in vitro. The note with it: Saccharomyces cerevisiae. This is another data set of the same source.
A short description of data set [12]: in vitro. The conditions noted are these: Saccharomyces cerevisiae. This is another data set of the same source.
In data set [13] the test system is four hANT yeast strains. The experiment in a line: Yeast growth assay in YPEG medium, the four hANT yeast strains. It is filed as cell-based, Saccharomyces cerevisiae. The conditions noted are these: hANT1, -2, -3 or -4 yeast strains, BKA final 50 μM.
Data set [14] relates to four hANT yeast strains.

Broadly, the IC50 is the concentration needed to halve the response being measured. With `CC(C)c1ccc2c(c1)CC[C@H]1[C@](C)(CN)CCC[C@]21C` [Leelamine], at human ANT1 (Fig. 3C), the “effect on translocase activity in L. lactis expressing hANT1” value was “increased translocase activity”. For the same molecule, the 50% inhibitory concentration (IC50) on human ANT1 was > 100 µM; at human ANT2 [1] it was > 100 µM; at human ANT3, 47 ± 11 µM. The “effect on translocase activity in L. lactis expressing hANT2” value on human ANT2 [1] (Fig. 3C) is on record as “increased translocase activity”. For the same molecule, the “effect on translocase activity in L. lactis expressing hANT3” value on human ANT3 (Fig. 3C) is “inhibited the activity”. For the same molecule, the results for the “oxygen consumption rate (OCR)” value in the data set on HCT116 cells and in the data set with MiaPaCa-2 cells were “decreased the OCR to a similar extent as cATR” and “decreased OCR”, respectively. Moreover, the “effect on hANT activity in mitochondrial assays” value with human ANT isoforms [2] (100 μM, all isoforms) is given as “inhibited hANT activity”. The “effect on translocase activity in mitochondria” value in the data set on human ANT isoforms [2] (10 and 30 μM, hANT4, hANT3 and particularly hANT2 strains) was “increased translocase activity”. Besides, the “inhibition of [3H]ADP uptake by L. lactis” value (“inhibition of [3H]ADP uptake” for short) with human ANT isoforms [3] is “inhibited”.
Regarding `C=C1[C@@H]2CC[C@H]3[C@]4(C)C[C@H](O[C@@H]5O[C@H](CO)[C@@H](OS(=O)(=O)O)[C@H](OS(=O)(=O)O)[C@H]5OC(=O)CC(C)C)CC(C(=O)O)(C(=O)O)[C@H]4CC[C@]3(C2)[C@H]1O` [cATR, carboxyatractyloside], the “ADP/ATP exchange activity / ADP uptake” value on human ANT2 [4] was “completely inhibited”. In addition, the half-maximal inhibitory concentration (IC50) was 0.0024 ± 0.0005 µM at human ANT1, 0.0017 ± 0.0004 µM at human ANT2 [1] and 0.0023 ± 0.0007 µM on human ANT3. Further, the “oxygen consumption rate (OCR)” value in the data set with HCT116 cells and with MiaPaCa-2 cells was “decreased OCR” throughout.
`CC(C)(C)c1cc(C=C(C#N)C#N)cc(C(C)(C)C)c1O` [Tyrphostin A9]: the 50% inhibitory concentration (IC50) in [5] was 42 ± 20 µM; in [6], 35 ± 15 µM; in [7] it was 24 ± 10 µM; in data set [8], 13 ± 4 µM; in “in vitro [9]” it was > 100 µM; in the data set “in vitro [10]”, > 100 µM. Also, the IC50 in “in vitro [11]” and in the data set “in vitro [12]” was > 100 µM throughout.
In the case of `C=C1[C@@H]2CC[C@H]3[C@]4(C)C[C@H](O[C@@H]5O[C@H](CO)[C@@H](OS(=O)(=O)O)[C@H](OS(=O)(=O)O)[C@H]5OC(=O)CC(C)C)C[C@@H](C(=O)O)[C@H]4CC[C@]3(C2)[C@H]1O` [ATR, atractyloside], on human ANT2 [4], the “ADP/ATP exchange activity / ADP uptake” value was “completely inhibited”.
With `N#CC(C#N)=NNc1ccc(OC(F)(F)F)cc1` [FCCP, carbonyl cyanide-4-(trifluoromethoxy) phenylhydrazone], the “[3H]ADP uptake in L. lactis” value on human ANT2 [1] (10 μM, L. lactis expressing hANT2 (Fig. 2B right)) was “inactive”.
Take `O=C(Nc1cc(C(F)(F)F)cc(C(F)(F)F)c1)c1cc(Cl)ccc1O` [IMD 0354]: the IC50 worked out at 0.58 ± 0.1 µM in data set [5], 0.45 ± 0.1 µM in data set [6], 0.52 ± 0.08 µM in data set [7] and 0.85 ± 0.07 µM in data set [8].
As to `C[C@@H]1C[C@H]2CC[C@H](O2)[C@H](C)C(=O)O[C@@H](C)C[C@@H]2CC[C@@H](O2)[C@@H](C)C(=O)O[C@H](C)C[C@H]2CC[C@H](O2)[C@H](C)C(=O)O[C@@H](C)C[C@@H]2CC[C@@H](O2)[C@@H](C)C(=O)O1` [Nonactin], the IC50 in data set [5] is 4.4 ± 1.3 µM; in [6] it was 3.3 ± 1.1 µM; in [7], 4.7 ± 1.5 µM; in [8] it was 3.3 ± 0.4 µM; in the data set “in vitro [9]” it was > 100 µM; in the data set “in vitro [10]”, > 100 µM. In addition, the half-maximal inhibitory concentration (IC50) in the data set “in vitro [11]” and in “in vitro [12]” was > 100 µM each time.
Regarding antimycin, the “ADP/ATP exchange activity / ADP uptake” value at human ANT2 [4] is given as “reduced ADP uptake”.
Regarding `COc1ccc2c(c[n+](C)c3c4cc5c(cc4ccc23)OCO5)c1OC` [chelerythrine], on human ANT2 [4], the “ADP/ATP exchange activity / ADP uptake” value is “reduced ADP uptake”.
In the case of `CO[C@H](C/C=C\C=C\CC/C=C/C[C@H](C)/C=C/C(=C\C(=O)O)CC(=O)O)/C(C)=C\C=C(/C)C(=O)O` [BKA, bongkrekic acid], at human ANT2 [4], the “ADP/ATP exchange activity / ADP uptake” value is recorded as “completely inhibited”. The “activity in LOPAC pilot screen” value in the data set on four hANT yeast strains [13] was “weakly active”.
On to `O=C(O)c1ccc2cc(-c3ccc(O)c(C45CC6CC(CC(C6)C4)C5)c3)ccc2c1` [CD437], for which the half-inhibitory concentration (IC50) on human ANT1 is 54 ± 9 µM; at human ANT2 [1], 36 ± 6.3 µM; on human ANT3 it was 94 ± 19 µM. Moreover, the “selectivity for hANT2 over hANT3” value on human ANT2 [1] (L. lactis assay) was ~ 3 fold. Besides, the “oxygen consumption rate (OCR)” value with HCT116 cells is on record as “inhibited OCR”; with MiaPaCa-2 cells it was “Neither CD437 nor closantel produced an appreciable level of reduction of OCR”. In the data set with human ANT isoforms [3], the “inhibition of [3H]ADP uptake” value is recorded as “inhibited”. Also, the “cytotoxic effect in glucose-containing medium” value in the data set on four hANT yeast strains [14] is “exhibited cytotoxic effect in certain strains”.
With `CCCCc1oc2ccccc2c1C(=O)c1cc(I)c(OCCN(CC)CC)c(I)c1` [Amiodarone], the “activity in LOPAC pilot screen” value with four hANT yeast strains [13] is on record as “identified as a hit”. Moreover, in the data set with four hANT yeast strains [14], the “cytotoxic effect in glucose-containing medium” value is on record as “exhibited cytotoxic effect in certain strains”.
Regarding `CN(C)c1ccc(O)c2c1C[C@H]1C[C@H]3[C@H](N(C)C)C(O)=C(C(N)=O)C(=O)[C@@]3(O)C(O)=C1C2=O` [Minocycline], the half-inhibitory concentration (IC50) (in [5]; in data set [6]; in data set [7]; in data set [8]; in the data set “in vitro [9]”; in “in vitro [10]”) was > 100 µM throughout. For the same molecule, the concentration for half-maximal inhibition (IC50) in the data set “in vitro [11]” and in “in vitro [12]” was > 100 µM in each case. Also, the “inhibition of exchange activity in the mitochondrial assay” value in the data set on human ANT isoforms [2] (30 μM, in at least one yeast strain (Suppl. Table S1)) was “strong inhibition”. For the same molecule, in the data set with human ANT isoforms [3], the “inhibition of [3H]ADP uptake” value was “completely inactive”.
For `O=C(O)c1nn(Cc2ccc(Cl)cc2Cl)c2ccccc12` [lonidamine], the “ADP/ATP exchange activity / ADP uptake” value at human ANT2 [4] is “reduced ADP uptake”.
